Results reported in ChEMBL document CHEMBL4371044, “Celastrol Promotes Weight Loss in Diet-Induced Obesity by Inhibiting the Protein Tyrosine Phosphatases PTP1B and TCPTP in the Hypothalamus” (J Med Chem, 2018).
Calls of active or inactive are those of the source. The calls are words filed in the database; no cut-off is given here.

Experiments:
Mus musculus [1] = assay: Antiobesity activity in high fat diet-induced obese Ptpn2fl/fl null C57BL/6 mouse assessed as reduction in body weight at 100 ug/kg, ip for 10 consecutive days; format: functional, organism-based
How it was run: (§1)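 Male Ptpn1fl/fl, Ptpn2fl/fl or double-floxed mice: chow 8 weeks, then high-fat diet (45% energy from fat) 12 weeks. Bilateral intra-ARC stereotaxic injection of rAAV-CMV-Cre-GFP or rAAV-CMV-GFP, 100 nL/side. After 2 weeks recovery, vehicle or 100 μg/kg ip daily at 6 pm for 10 days; body weight tracked; two-way repeated-measures ANOVA with Tukey test; means ± SEM.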

[2] = biological target: T1, Tyrosine-protein phosphatase non-receptor type 1 (Homo sapiens, UniProt P18031); assay: (§2) Inhibition of human N-terminal His6-tagged PTP1B catalytic domain (1 to 298 residues) expressed in Escherichia coli strain Rosetta2 (DE3) using DiFMUP as substrate preincubated for 10 mins followed by substrate addition and measured after 10 mins by fluorescence assay
T1 sequence (P18031 whole entry): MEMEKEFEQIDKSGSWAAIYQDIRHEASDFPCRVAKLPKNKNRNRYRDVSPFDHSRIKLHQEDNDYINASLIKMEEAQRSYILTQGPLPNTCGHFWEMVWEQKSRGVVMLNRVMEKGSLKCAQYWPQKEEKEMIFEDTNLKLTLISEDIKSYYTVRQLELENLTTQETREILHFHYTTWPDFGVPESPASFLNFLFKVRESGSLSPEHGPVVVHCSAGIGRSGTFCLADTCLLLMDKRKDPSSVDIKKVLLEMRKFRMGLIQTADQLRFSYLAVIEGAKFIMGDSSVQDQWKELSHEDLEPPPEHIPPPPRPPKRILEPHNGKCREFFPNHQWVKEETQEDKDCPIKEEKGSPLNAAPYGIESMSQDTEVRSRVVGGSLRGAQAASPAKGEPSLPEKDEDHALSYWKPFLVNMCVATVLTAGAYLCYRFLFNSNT
How it was run: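 Tag-cleaved, SEC-purified enzyme at 1 nM, preincubated 10 min with compound at 15 concentrations from 0–500 μM (5% DMSO final) in 25 mM Bis-Tris propane pH 7.5, 50 mM NaCl, 2 mM EDTA. DiFMUP added at each construct's Km (10, 7, 10, 9 μM for PTP1B1−298, PTP1B1−393, TCPTP1−296, TCPTP1−336). Read ex 358/em 455 nm continuously 10 min at 37 °C; triplicate; log(inhibitor)-response fit.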

[3] = biological target: T2, Tyrosine-protein phosphatase non-receptor type 2 (Homo sapiens) (UniProt P17706); assay: as §2, with “Non competitive inhibition” for “Inhibition”, “TCPTP” for “PTP1B”, “336” for “298”, “assay Michaelis-Menten plot analysis” for “assay”
T2 sequence (whole entry): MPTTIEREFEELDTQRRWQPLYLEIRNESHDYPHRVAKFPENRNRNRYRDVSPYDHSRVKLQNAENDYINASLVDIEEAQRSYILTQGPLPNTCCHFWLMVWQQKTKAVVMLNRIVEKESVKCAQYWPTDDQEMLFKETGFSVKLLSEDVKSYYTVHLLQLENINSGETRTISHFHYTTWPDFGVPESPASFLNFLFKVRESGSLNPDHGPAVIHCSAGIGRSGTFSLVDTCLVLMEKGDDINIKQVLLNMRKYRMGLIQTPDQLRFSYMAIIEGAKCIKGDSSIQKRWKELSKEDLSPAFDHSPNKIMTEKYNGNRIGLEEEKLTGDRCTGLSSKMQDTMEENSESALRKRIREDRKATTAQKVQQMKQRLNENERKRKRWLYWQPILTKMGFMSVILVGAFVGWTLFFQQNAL

[4] = biological target: T1, Tyrosine-protein phosphatase non-receptor type 1; assay: Binding affinity to human N-terminal His6-tagged PTP1B catalytic domain (1 to 298 residues) expressed in Escherichia coli strain Rosetta2 (DE3) by switch sense technology based assay
How it was run: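 switchSENSE, fluorescence proximity mode: PTP1B1−298 immobilized on chip, analyte injected at increasing concentrations up to 100 μM at 100 μL/min in PE40 buffer (10 mM phosphate pH 7.4, 40 mM NaCl, 50 μM EGTA/EDTA, 0.05% Tween 20). Buffer rinse for dissociation, recorded at the three highest concentrations; kon, koff, KD fitted.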

[5] = biological target: T1, Tyrosine-protein phosphatase non-receptor type 1; assay: Binding affinity to human N-terminal His6-tagged PTP1B catalytic domain (1 to 298 residues) expressed in Escherichia coli strain Rosetta2 (DE3) assessed as dissociation rate constant […]
[6] = biological target: T3, Tyrosine-protein phosphatase non-receptor type 1 (Homo sapiens) (UniProt P18031); assay: Binding affinity to human N-terminal His6-tagged PTP1B catalytic domain (1 to 298 residues) expressed in Escherichia coli strain Rosetta2 (DE3) assessed as association half life using DiFMUP as substrate preincubated for 10 mins followed by substrate addition measured for 10 mins fluorescence assay
T3 sequence (whole entry): T1 sequence (P18031 whole entry)

Mus musculus [7] = assay: Antiobesity activity in high fat diet-induced obese Ptpn1fl/fl null C57BL/6 mouse treated with rAAV-CMV-Cre-GFP for deletion of TCPTP assessed as reduction in body weight at 100 ug/kg, ip for 10 consecutive days; format: functional, organism-based; how it was run: as §1
[8] = biological target: T3, Tyrosine-protein phosphatase non-receptor type 1 (Homo sapiens); assay: Covalent binding to human N-terminal His6-tagged PTP1B catalytic domain (1 to 298 residues) expressed in Escherichia coli strain Rosetta2 (DE3) by mass spectrometry
How it was run: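 PTP1B at 2 mg/mL incubated 30 min with or without compound (1:5, 2% DMSO) in 50 mM Tris-HCl pH 7.5, 75 mM NaCl; C4 ZipTip cleanup; MALDI-TOF in CHCA matrix.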

## CC1=C(O)C(=O)C=C2C1=CC=C1[C@@]2(C)CC[C@@]2(C)[C@@H]3C[C@](C)(C(=O)O)CC[C@]3(C)CC[C@]12C [CELASTROL]
Mus musculus [1]
  Activity: Active
[2]
  IC50: 4.8 µM
[3]
  inhibition: Active
[4]
  Kd: 6.08 µM
[5]
  koff: 3.62 ×10⁻⁴ /s
[6]
  T1/2: 31.9 min
Mus musculus [7]
  Activity: inactive
[8]
  Activity: inactive
